The values below come from publication PMC9918595 (Molecular imaging and biology, 2022).

Data set [1] deals with human TRPC5. Conditions: calcium flux assay; cited from earlier work. (In general: Calcium flux is commonly read through the fluorescence of an indicator in the cells.)
Data set [2] relates to human TRPC5. Conditions: whole-cell manual patched clamp assay; cited from earlier work.
For data set [3] the following is noted: in vivo studies; cited from earlier work.
In data set [4] the test system is wide range of molecular targets including ion channels (TRPV, TRPM), receptors (dopamine D1 and D2, NMDA, TNF-α) and enzymes (acetylcholinesterase, tyrosine …). Conditions: patch clamp assay; cited from earlier work. For orientation: The patch-clamp technique gives a direct electrical read-out from membranes.
Data set [5] has as its target T1, TRPC5 (Rattus norvegicus, UniProt Q8VD38).
T1 sequence (Q8VD38 1-974): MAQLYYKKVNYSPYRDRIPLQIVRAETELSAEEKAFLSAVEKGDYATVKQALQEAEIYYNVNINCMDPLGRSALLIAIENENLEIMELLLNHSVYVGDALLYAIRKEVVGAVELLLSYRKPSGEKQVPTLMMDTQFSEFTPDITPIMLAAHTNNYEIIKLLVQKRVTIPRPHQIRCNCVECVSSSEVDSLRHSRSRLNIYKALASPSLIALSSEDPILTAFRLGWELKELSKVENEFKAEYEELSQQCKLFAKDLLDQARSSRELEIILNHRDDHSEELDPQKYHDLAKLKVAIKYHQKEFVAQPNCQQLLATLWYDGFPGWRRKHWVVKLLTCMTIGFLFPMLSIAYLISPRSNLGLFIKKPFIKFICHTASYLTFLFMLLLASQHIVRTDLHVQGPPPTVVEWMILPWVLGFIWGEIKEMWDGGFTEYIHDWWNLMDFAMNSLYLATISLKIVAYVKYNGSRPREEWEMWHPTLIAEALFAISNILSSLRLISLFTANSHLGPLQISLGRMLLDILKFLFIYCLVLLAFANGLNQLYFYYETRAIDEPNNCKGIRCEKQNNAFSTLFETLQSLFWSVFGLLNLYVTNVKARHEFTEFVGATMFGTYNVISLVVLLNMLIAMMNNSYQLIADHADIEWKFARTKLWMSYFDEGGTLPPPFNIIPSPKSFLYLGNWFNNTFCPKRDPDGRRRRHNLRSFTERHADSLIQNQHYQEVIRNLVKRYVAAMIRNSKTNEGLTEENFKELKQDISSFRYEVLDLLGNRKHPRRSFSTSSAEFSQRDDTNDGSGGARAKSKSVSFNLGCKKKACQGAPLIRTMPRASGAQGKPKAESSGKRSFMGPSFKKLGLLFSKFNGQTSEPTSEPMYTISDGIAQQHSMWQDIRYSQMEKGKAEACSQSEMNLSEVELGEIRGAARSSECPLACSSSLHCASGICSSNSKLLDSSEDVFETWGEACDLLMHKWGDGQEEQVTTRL
The data set is described as follows: In vitro autoradiography study of the rat brain. It is filed as binding, Sprague Dawley rats.

Data set [6] relates to TRPC5. The data set is described as follows: MicroPET brain study of the nonhuman primate. It is filed as in vivo, cynomolgus macaques. A digest of the protocol: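 Adult male cynomolgus macaques (9–10 kg), two tracer scans in each of two animals; fasted 12 h, ketamine (10–20 mg kg−1) plus glycopyrrolate ([…]) i.m., intubated, 0.8–2.0% isoflurane/oxygen. Venous catheter; 10 min positioning and 45 min attenuation transmission scans. IV bolus ~0.35 GBq (injected mass ~4.2 μg); 0–120 min dynamic scan (3×1, 4×2, 3×3, 20×5 min frames).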

The nature of data set [7]: Solubility of the radiotracer in dose formulation. Type of data set: physicochemical.
For data set [8], the target named is T2, TRPC5 (Mus musculus, UniProt Q9QX29).
T2 sequence (Q9QX29 1-975): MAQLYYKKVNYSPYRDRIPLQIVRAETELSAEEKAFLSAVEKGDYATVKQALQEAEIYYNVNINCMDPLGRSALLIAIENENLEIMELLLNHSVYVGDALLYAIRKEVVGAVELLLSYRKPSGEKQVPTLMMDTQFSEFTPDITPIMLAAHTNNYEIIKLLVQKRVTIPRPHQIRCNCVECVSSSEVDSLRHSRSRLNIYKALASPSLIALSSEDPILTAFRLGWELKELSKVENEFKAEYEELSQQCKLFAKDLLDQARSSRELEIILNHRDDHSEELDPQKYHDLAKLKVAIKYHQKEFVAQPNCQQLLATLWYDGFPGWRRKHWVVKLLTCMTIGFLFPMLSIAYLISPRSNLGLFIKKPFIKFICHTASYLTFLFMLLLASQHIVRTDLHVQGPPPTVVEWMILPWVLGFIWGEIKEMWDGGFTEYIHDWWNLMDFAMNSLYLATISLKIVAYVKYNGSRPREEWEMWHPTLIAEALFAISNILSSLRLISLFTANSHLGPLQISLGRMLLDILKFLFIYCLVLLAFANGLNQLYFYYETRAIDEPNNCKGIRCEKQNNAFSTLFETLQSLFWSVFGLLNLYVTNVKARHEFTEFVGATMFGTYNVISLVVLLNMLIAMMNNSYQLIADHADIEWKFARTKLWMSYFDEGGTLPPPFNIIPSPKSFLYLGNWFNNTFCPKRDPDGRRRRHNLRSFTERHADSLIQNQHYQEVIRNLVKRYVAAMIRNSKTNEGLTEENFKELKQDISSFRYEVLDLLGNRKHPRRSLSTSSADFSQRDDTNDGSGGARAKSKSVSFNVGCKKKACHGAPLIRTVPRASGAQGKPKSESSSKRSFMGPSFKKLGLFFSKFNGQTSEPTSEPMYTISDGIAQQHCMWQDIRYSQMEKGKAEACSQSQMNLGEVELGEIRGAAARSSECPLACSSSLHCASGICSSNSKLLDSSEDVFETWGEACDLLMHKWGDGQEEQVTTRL
Type of data set: in vivo, 129S1/SvImJ mice. Conditions: 129S1/SvImJ wild-type mice.

Data set [9] deals with TRPC5. It is filed as in vivo, 129S1/SvImJ mice. As to conditions: 129S1/SvImJ TRPC5 knockout mice.
Data set [10] can be described thus: Ex vivo biodistribution study. Type of data set: in vivo, Sprague Dawley rats. Conditions: for Tracer uptake, Blood / Tracer uptake, Brain / Tracer uptake, Fat / Tracer uptake, Heart / Tracer uptake, Kidney / Tracer uptake, Lung / Tracer uptake, Muscle / Tracer uptake, Pancreas / Tracer uptake, Small intestine / Tracer uptake, Spleen / Tracer uptake, Thymus / Tracer uptake, Liver: iv, n = 4.

A short description of data set [11]: LogD7.4 measurement, shake flask method. Type of data set: physicochemical. Conditions: n-octanol / PBS pH 7.4, n = 3.

“And” between values parts separate entries of the source, which are not always exact repeats. Equal values may be shown once. “Also recorded” adds a separate entry of the source. Read-outs that look alike come from different tables or passages of the source.

As to `Cn1c(=O)n(CCCO)c(=O)c2c1nc(Oc1cccc(Cl)c1)n2Cc1ccc(Cl)cc1` [HC070], the IC50 with human TRPC5 [1] is 9.3 nM. Moreover, the IC50 with human TRPC5 [2] is 0.52 nM. Moreover, in data set [3], the “anxiolytic and antidepressant function” value was “carries anxiolytic and antidepressant function”; the oral bioavailability result is on record as “orally bioavailable”. In addition, the “selectivity over a wide range of molecular targets” value in data set [4] is given as “at least 400 fold”.

In the case of `Cn1c(=O)n(CCCO)c(=O)c2c1nc(Oc1cccc(OC(F)(F)F)c1)n2Cc1ccc(Cl)cc1` [HC608], the “blocking of [^11C]HC070 binding in rat brain sections” value at TRPC5 [5] (cold blocker at 1 μM) is listed as “significantly reduced binding; also recorded: able to reduce the radioactivity signal in the tissue slides very well; also recorded: significantly blocked”.

For `[11CH3]n1c(=O)n(CCCO)c(=O)c2c1nc(Oc1cccc(Cl)c1)n2Cc1ccc(Cl)cc1` [[^11C]HC070], the “regional brain uptake, prefrontal cortex (SUV)” value in the data set on TRPC5 [6] (macaque, highest regional radioactivity) came out at 2.88. Further, the “fold higher brain uptake compared with [^11C]HC608” value in the data set on TRPC5 [6] (macaque, initial time (5 min), average) amounted to 2.4 fold. Also, the “time of maximum brain uptake post-injection” value in the data set on TRPC5 [6] (male cynomolgus macaque) was 3 to 5 min. In addition, the “maximum total brain uptake (SUV)” value with TRPC5 [6] (male cynomolgus macaque, iv, 0-120 min dynamic PET) was ~ 2.2 and 2.2. Moreover, in data set [7] (dose formulation, ethanol/saline), the solubility result is “good solubility; also recorded: improved solubility in ethanol/saline medium”. Besides, the “residue retaining inside surface of a glass vial or a syringe” value in data set [7] (dose solution without Kolliphor HS15) was “little percentage of retaining was detected”. Moreover, the “time of peak brain uptake” value at TRPC5 [8] was ~ 1.0 min. Also, the “peak brain uptake (SUV)” value on TRPC5 [8] (iv, 0-60 min dynamic PET, n = 3) is 1.13 and ~ 1.13 and 1.13 ± 0.08. In addition, the “time of peak brain uptake” value in the data set on TRPC5 [9] is at most 2 min. The “brain uptake ratio from 5 min to 60 min” value in data set [10] (SD rats, 5 min/60 min) came out at 4.5. In data set [10] (SD rats, 5 min post injection), the “Tracer uptake, Blood” value is listed as 0.13±0.02 %I.D./gram; the “Tracer uptake, Brain” value was 0.47±0.10 %I.D./gram; the “Tracer uptake, Fat” value turned out to be 0.07±0.02 %I.D./gram; the “Tracer uptake, Heart” value came out at 0.94±0.12 %I.D./gram. In [10] (SD rats, 5 min post injection), the “Tracer uptake, Kidney” value worked out at 1.28±0.28 %I.D./gram; the “Tracer uptake, Lung” value came out at 0.72±0.07 %I.D./gram; the “Tracer uptake, Muscle” value came out at 0.12±0.01 %I.D./gram; the “Tracer uptake, Pancreas” value came to 1.33±0.30 %I.D./gram. In addition, in data set [10] (SD rats, 5 min post injection), the “Tracer uptake, Small intestine” value is 1.16±0.11 %I.D./gram; the “Tracer uptake, Spleen” value was 0.73±0.17 %I.D./gram; the “Tracer uptake, Thymus” value came out at 0.47±0.08 %I.D./gram. Also, in data set [10] (SD rats, 30 min post injection), the “Tracer uptake, Blood” value was 0.12±0.02 %I.D./gram; the “Tracer uptake, Brain” value was determined as 0.18±0.01 %I.D./gram; the “Tracer uptake, Fat” value turned out to be 0.31±0.09 %I.D./gram; the “Tracer uptake, Heart” value is 0.33±0.03 %I.D./gram. Besides, in data set [10] (SD rats, 30 min post injection), the “Tracer uptake, Kidney” value stood at 0.46±0.03 %I.D./gram; the “Tracer uptake, Liver” value is 1.70±0.18 %I.D./gram; the “Tracer uptake, Lung” value is recorded as 0.41±0.07 %I.D./gram; the “Tracer uptake, Muscle” value was determined as 0.17±0.02 %I.D./gram. In [10] (SD rats, 30 min post injection), the “Tracer uptake, Pancreas” value is reported as 0.47±0.01 %I.D./gram; the “Tracer uptake, Small intestine” value is given as 3.01±0.23 %I.D./gram; the “Tracer uptake, Spleen” value is given as 0.20±0.02 %I.D./gram; the “Tracer uptake, Thymus” value was determined as 0.24±0.02 %I.D./gram. In [10] (SD rats, 60 min post injection), the “Tracer uptake, Blood” value was 0.12±0.01 %I.D./gram; the “Tracer uptake, Brain” value came to 0.09±0.02 %I.D./gram; the “Tracer uptake, Fat” value was 0.35±0.12 %I.D./gram; the “Tracer uptake, Heart” value turned out to be 0.20±0.03 %I.D./gram. For the same compound, in data set [10] (SD rats, 60 min post injection), the “Tracer uptake, Kidney” value was found to be 0.33±0.05 %I.D./gram; the “Tracer uptake, Liver” value came to 1.88±0.13 %I.D./gram; the “Tracer uptake, Lung” value was found to be 0.23±0.07 %I.D./gram; the “Tracer uptake, Muscle” value came to 0.13±0.02 %I.D./gram. For the same compound, in data set [10] (SD rats, 60 min post injection), the “Tracer uptake, Pancreas” value turned out to be 0.33±0.06 %I.D./gram; the “Tracer uptake, Small intestine” value is 3.01±1.71 %I.D./gram; the “Tracer uptake, Spleen” value came out at 0.13±0.01 %I.D./gram; the “Tracer uptake, Thymus” value worked out at 0.13±0.03 %I.D./gram. The clearance from plasma entry in data set [10] (rats, ex vivo distribution) is given as “cleared from plasma primarily through hepatobiliary metabolism”. The “regional accumulation in rat brain sections” value at TRPC5 [5] (1.11 MBq/slide, room temperature, 30 min) is “highest accumulation in the TRPC5-enriched colliculus, striatum, cortex, and thalamus regions”. The “binding specificity in rat brain sections” value on TRPC5 [5] (autoradiography with HC608 block) is given as “specifically binds TRPC5 sites in rat brain sections”. For the same compound, the logD7.4 in data set [11] is reported as 1.08 ± 0.04.

One may read the IC50 as the concentration that inhibits the measured activity by half.
